Experimental data from paper PMC5741288 (Pain Reports, 2016).
Values after ≈ are worked out from the molar mass of the structure shown. “Also recorded” adds a separate entry of the source.

Experiments:
[1] = test system: heat-evoked pain; type: in vivo, healthy men
Outline: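 In part 1 (single oral tablets, 1–225 mg, or placebo), heat pain detection and tolerance were measured with a 9 × 9 mm Peltier thermode on the volar forearm, to a 52 °C cutoff. Cold and von Frey mechanical pain thresholds were added in part 1b, with ratings on a 0–11 scale. Testing ran predose, 4 and 8 h, days 2, 4 and 6, and follow-up.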

[2] = QTcF interval; type: in vivo, healthy men
[3] = test system: capsaicin-induced flare; assay: Capsaicin-induced flare area and intensity in humans; type: in vivo, healthy men
Outline: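 Part 2 was a double-blind, 3-way crossover of single oral test compound (10 or 50 mg) or placebo tablets after an overnight fast. Capsaicin cream (0.075% w/w) stayed on the forearm for 30 min. Laser Doppler scans were taken before and after, at predose, 4 h and 144 h postdose. Flare area counted pixels with flux above the 95th percentile (mean + 2 SD) of baseline. Intensity was taken as relative flux.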

[4] = test system: complete Freund's adjuvant–evoked thermal hyperalgesia; conditions: rat; cited from earlier work
[5] = test system: carrageenan-evoked thermal hyperalgesia; conditions: cited from earlier work
[6] = target: human TRPV1 receptors; conditions: cited from earlier work
[7] = Oral body temperature and Emax model vs plasma concentration; type: in vivo, healthy men; conditions: for Mean maximum body temperature: part 2
Outline: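 Oral temperature was recorded as a safety measure in healthy men after single oral tablet doses (part 1: 1–225 mg; part 2: 10, 50 mg, placebo). The maximum value was summarised per dose. An Emax model with baseline effect E0, Emax and EC50 related body temperature to plasma concentration of the test compound.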

[8] = Plasma pharmacokinetics after single oral dose; type: in vivo, healthy men; conditions: for Tmax / half-life: male, human, plasma; for Tmax: Median tmax
Outline: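 After a fast of at least 10 h, single oral tablets were given semirecumbent with 240 mL water (part 1: 1–225 mg; part 2: 10, 50 mg). Plasma was assayed by validated LC-MS/MS over 1–1000 ng/mL (LLOQ 1 ng/mL). Noncompartmental analysis used actual times. Cmax and tmax were taken by inspection, t1/2 = 0.693/λz, CL/F = dose/AUC∞, and Vz/F = D/(λz × AUC∞).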

[9] = test system: naïve and UVB-sensitized skin; assay: Sensory testing part 2 on naïve and UVB-sensitized skin; type: in vivo, healthy men
Outline: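 In the part 2 crossover (oral 10 or 50 mg, or placebo), minimal erythema dose was first found with graded UVB on the lower back. Three times that dose was then given to the volar forearm. Warm detection, heat pain detection, heat pain tolerance, mechanical pain threshold and allodynia were tested on UVB-treated and naïve skin. Times were predose, 4, 8, 24, 72, 120 and 144 h, and follow-up, to a 52 °C maximum.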

[10] = Urinary excretion and renal clearance; type: in vivo, healthy men
Outline: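 Samples were assayed by LC-MS/MS over 5–1000 ng/mL (LLOQ 5 ng/mL). Excreted amount = urine volume × concentration, % of dose = Ae/dose × 100, and renal clearance = Ae/AUC.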

[11] = part 1, vs plasma concentration

- EC50 ([7]; Homo sapiens, po, read-out: EC50, body temperature Emax model): 0.0327 µg/mL (≈ 0.0774 µM)
- Participants with body temperature ≥39°C ([7]; part 1, 120-mg, approximately 11-hour postdose): 1 participant
- E0, body temperature Emax model [7, 11]: 36.6 °C
- Emax, body temperature Emax model [7, 11]: 37.6 °C
- Mean maximum body temperature ([7]; 10 mg): 37.9 °C
- Mean maximum body temperature ([7]; 50 mg): 38.0 °C
- Tmax ([8]; oral, 50 mg, part 2, 10 and 50 mg, tablet, fasted): ~3 h
- half-life ([8]; oral, Mean elimination half-life, part 1, doses of 1 to 225 mg): 29.9 to 85.9 h
- Tmax ([8]; oral, across the dose range administered (discussion)): 2 to 4.5 h
- Tmax ([8]; oral, part 1, doses of 1 to 225 mg, tablet, fasted): 2.02 to 4.44 h
- half-life ([8]; po, Terminal phase half-life, single oral doses): 30 to 86 h
- Renal clearance ([10]; in vivo): negligible
- Concentrations in urine ([10]; lower limit of quantification 5 ng/mL): below the quantification limit
SMILES: CC(C)(O)c1ccccc1-c1ccc2[nH]c(/C=C/c3ccc(C(F)(F)F)cc3)nc2c1 [JNJ-39439335, trans-2-(2-{2-[2-(4-Trifluoromethyl-phenyl)-vinyl]-1H-benzimidazol-5-yl}-phenyl)-propan-2-ol]
- Heat pain detection threshold, heat pain tolerance, and heat pain latency ([1]; effect of treatment): clear, consistent dose-related increases
- Mechanical pain detection threshold ([1]; healthy human participants (discussion)): no effect
- Dose levels at which mean HPT increased from predose to postdose ([1]; part 1): ≥ 2 mg
- Doses at which most participants reached the HPD cutoff temperature (52°C) ([1]; part 1): ≥ 30 mg
- Cold pain detection threshold ([1]; part 1b, 15- to 225-mg dose range): No clear separation from placebo and no clear dose-related effect
- Mean heat pain latency ([1]; part 1b, all dose levels tested (15 to 225 mg), predose to postdose): Increases in mean heat pain latency values
- Participants with increase in QTcF of >30 milliseconds or QTcF >450 milliseconds ([2]; either part of the study): No participant
- Participants with QTcF interval shortening of >30 milliseconds vs baseline ([2]; part 1, 10 mg dose group): 2 n
- Participants with QTcF interval shortening of >30 milliseconds vs baseline ([2]; part 1, 15 mg dose group): 3 n
- Participants with QTcF interval shortening of >30 milliseconds vs baseline ([2]; part 1, 120 mg dose group): 2 n
- Participants with QTcF interval shortening of >30 milliseconds vs baseline ([2]; part 1, 225 mg dose group): 2 n
- Participants with QTcF interval shortening of >30 milliseconds vs baseline ([2]; part 1, all JNJ-39439335 doses): 9 participants
- Participants with QTcF interval shortening of >30 milliseconds vs baseline ([2]; part 2, 50 mg): 4 participants
- Plasma concentration giving maximum effect on flare area and flare intensity ([3]; 4-hour postdose): ≥ 90 ng/mL
- Plasma concentration giving maximum effect on flare area and flare intensity ([3]; 144-hour postdose): > 5 ng/mL
- Capsaicin-induced flare intensity and flare area ([3]; part 2, 10 and 50 mg, 4- and 144-hour postdose): dose-related reduction
- Capsaicin-induced flare area and flare intensity ([3]; part 2, 50-mg dose, 144 hours postdose): complete blocking; also recorded: completely blocked
- Complete Freund's adjuvant–evoked thermal hyperalgesia [4]: significantly attenuated
- Near maximally effective plasma concentration at the ED80 ([5]; rat carrageenan model of inflammatory pain): 0.009 µg/mL
- Carrageenan-evoked thermal hyperalgesia ([5]; rat): significantly attenuated
- IC50 [6]: 4.7 nM
- Dose proportionality of exposure (Cmax, AUC∞) ([8]; doses of 1 to 225 mg): less than dose-proportional increase in exposure
- HPD threshold, HPT, and warm detection threshold ([9]; naïve and UVB-sensitized skin, 10 and 50 mg): dose-dependent increase
- Mechanical pain detection threshold ([9]; naïve skin or UVB-sensitized skin): no clear treatment or dose-related effects
- Plasma concentration at which most participants detected warmth before 52°C ([9]; warm detection threshold): < 200 ng/mL
